# Results: ChEMBL document CHEMBL4610127, “Novel Autotaxin Inhibitor for the Treatment of Idiopathic Pulmonary Fibrosis: A Clinical Candidate Discovered Using DNA-Encoded Chemistry” (J Med Chem, 2020)
# Calls of active or inactive are those of the source. The rule behind the calls is not given here.
# Assays:
# Autotaxin = Autotaxin (Homo sapiens, UniProt Q13822); experiment: Potency index, ratio of IC50 for GLPG1690 to IC50 for test compound for inhibition of autotaxin in human plasma assessed as reduction in LPA (18:2) production incubated for 2 hrs LC-MS-/MS analysis; format: cell-free
# [1] = Protein binding in human plasma; format: ADME, cell-free; settings: read-out: PPB (converted)
# [2] = Time above IC90 in mouse at 30 mg/kg, po; format: ADME, organism-based; settings: in vivo
# Cytochrome P450 2C9 = Cytochrome P450 2C9 (Homo sapiens, UniProt P11712); experiment: Inhibition of CYP2C9 (unknown origin); format: ADME
# Cytochrome P450 2C19 = Cytochrome P450 2C19 (Homo sapiens, UniProt P33261); experiment: Inhibition of CYP2C19 (unknown origin); format: ADME
# [3] = target: T1, Ectonucleotide pyrophosphatase/phosphodiesterase family member 1 (Homo sapiens, UniProt P22413); experiment: Inhibition of ENPP1 (unknown origin)
# T1 sequence (P22413 whole entry): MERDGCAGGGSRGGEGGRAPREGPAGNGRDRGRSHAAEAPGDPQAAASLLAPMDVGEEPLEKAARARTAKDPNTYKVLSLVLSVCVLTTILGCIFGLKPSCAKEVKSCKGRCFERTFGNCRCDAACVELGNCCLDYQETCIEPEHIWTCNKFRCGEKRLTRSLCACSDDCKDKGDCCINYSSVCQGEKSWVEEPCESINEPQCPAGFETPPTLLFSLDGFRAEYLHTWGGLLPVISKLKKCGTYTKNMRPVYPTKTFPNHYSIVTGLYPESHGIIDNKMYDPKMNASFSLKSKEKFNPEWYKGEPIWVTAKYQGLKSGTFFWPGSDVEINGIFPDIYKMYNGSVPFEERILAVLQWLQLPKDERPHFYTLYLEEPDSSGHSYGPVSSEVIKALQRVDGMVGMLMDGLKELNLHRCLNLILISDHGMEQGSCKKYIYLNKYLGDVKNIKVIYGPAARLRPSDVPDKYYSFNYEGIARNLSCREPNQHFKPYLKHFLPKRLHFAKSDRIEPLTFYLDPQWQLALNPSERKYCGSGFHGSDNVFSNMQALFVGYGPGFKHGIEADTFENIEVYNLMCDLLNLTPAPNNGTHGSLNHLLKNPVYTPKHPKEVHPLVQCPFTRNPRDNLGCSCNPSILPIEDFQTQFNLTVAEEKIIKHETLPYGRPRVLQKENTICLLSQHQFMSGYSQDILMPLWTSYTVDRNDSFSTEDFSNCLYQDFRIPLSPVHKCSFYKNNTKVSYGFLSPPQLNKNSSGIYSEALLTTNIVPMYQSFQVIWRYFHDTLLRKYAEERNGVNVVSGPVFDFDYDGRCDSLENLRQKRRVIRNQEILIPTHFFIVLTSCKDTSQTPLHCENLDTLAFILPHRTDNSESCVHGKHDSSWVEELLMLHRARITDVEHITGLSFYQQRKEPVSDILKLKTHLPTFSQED
# [4] = target: Lysophosphatidic acid receptor 1 (Homo sapiens, UniProt Q92633); experiment: Inhibition of LPAR1 (unknown origin)
# [5] = target: Lysophosphatidic acid receptor 2 (Homo sapiens, UniProt Q9HBW0); experiment: Inhibition of LPAR2 (unknown origin)
# [6] = target: T2, Lysophosphatidic acid receptor 3 (Homo sapiens, UniProt Q9UBY5); experiment: Inhibition of LPAR3 (unknown origin)
# T2 sequence (Q9UBY5 whole entry): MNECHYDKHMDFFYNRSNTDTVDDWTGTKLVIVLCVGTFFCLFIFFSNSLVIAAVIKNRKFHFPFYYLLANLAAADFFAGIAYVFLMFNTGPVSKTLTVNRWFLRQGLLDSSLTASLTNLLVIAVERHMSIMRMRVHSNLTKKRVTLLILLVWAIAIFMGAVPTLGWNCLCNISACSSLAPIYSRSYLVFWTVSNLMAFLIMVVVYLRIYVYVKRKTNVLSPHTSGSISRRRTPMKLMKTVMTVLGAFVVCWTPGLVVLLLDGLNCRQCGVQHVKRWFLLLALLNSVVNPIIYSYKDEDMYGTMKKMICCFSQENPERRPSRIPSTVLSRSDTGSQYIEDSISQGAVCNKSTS
# [7] = Half life in rat liver microsomes; format: ADME, Microsome
# [8] = Thermodynamic solubility in pH 7.4 buffer; format: physicochemical; settings: read-out: Therm_solubility
# Rattus norvegicus = experiment: Inhibition of LPA (20:4) production in rat at 0.1 to 30 mg/kg, po measured after 4 hrs by LC-MS/MS analysis; format: functional, organism-based
# Summary of the method: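 Rats dosed orally across a dose range. LPA 20:4 and compound levels measured by LC-MS/MS in blood at 4 h post-dose. LPA 20:4 chosen because it is more abundant in rats. Average percent inhibition of LPA plotted against plasma compound level to derive IC50.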
# Mus musculus [9] = experiment: Anti-fibrotic activity in C57BL/6 mouse model of bleomycin-induced lung fibrosis assessed as reduction in hydroxyproline levels at 30 to 300 mg/kg, po BID dosed until day 21 starting one day prior to bleomycin treatment; format: functional; settings: C57BL/6, po, read-out: MED
# Summary of the method: (§1)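 Mice given oral BID doses (30, 100 or 300 mg/kg) starting one day before bleomycin. Killed 21 days after bleomycin; lung fibrosis scored by hydroxyproline in one group. GLPG1690 at 30 and 100 mg/kg BID as control. Hydroxyproline plotted per mouse; medians and p-values against bleomycin + vehicle.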
# Mus musculus [10] = experiment: Anti-fibrotic activity in C57BL/6 mouse model of bleomycin-induced lung fibrosis assessed as reduction in hydroxyproline levels at 100 to 300 mg/kg, po BID dosed until day 21 starting one day prior to bleomycin treatment; format: functional, organism-based; summary of the method: as §1
# Mus musculus [11] = experiment: Anti-fibrotic activity in C57BL/6 mouse model of bleomycin-induced lung fibrosis assessed as reduction in lung fibrosis levels at 30 to 300 mg/kg, po BID for 21 days dosed 7 days after bleomycin treatment by trichrome staining based assay; format: functional, organism-based
# Summary of the method: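 Therapeutic mode: oral BID dosing (30, 100, 300 mg/kg) began seven days after bleomycin. Mice killed 21 days after bleomycin; fibrosis quantitated by trichrome staining of lung tissue in a separate group from the hydroxyproline group. GLPG1690 at 30 and 100 mg/kg BID as control.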
# [12] = Clearance in mouse at 1 mg/kg, iv; format: ADME, organism-based; settings: in vivo
# [13] = Volume of distribution at steady state in mouse at 1 mg/kg, iv; format: ADME, organism-based; settings: in vivo, read-out: Vdss
# [14] = Cmax in mouse at 10 mg/kg, po; format: ADME, organism-based; design: dose 10 mg/kg, route oral; settings: in vivo
# [15] = Oral bioavailability in mouse at 10 mg/kg; format: ADME, organism-based; settings: in vivo
# [16] = Volume of distribution at steady state in rat at 1 mg/kg, iv; format: ADME, organism-based; settings: in vivo, read-out: Vdss
# [17] = Cmax in rat at 5 mg/kg, po; format: ADME, organism-based; design: dose 5 mg/kg, route oral; settings: in vivo
# [18] = Half life in rat at 5 mg/kg, po; format: ADME, organism-based; settings: in vivo
# [19] = Oral bioavailability in rat at 5 mg/kg; format: ADME, organism-based; settings: in vivo
# [20] = Clearance in dog at 1 mg/kg, iv; format: ADME, organism-based, Canis lupus familiaris; settings: in vivo
# [21] = Half life in dog at 1 mg/kg, iv; format: ADME, organism-based, Canis lupus familiaris; settings: in vivo
# [22] = Cmax in dog at 1 mg/kg, po; format: ADME, organism-based, Canis lupus familiaris; design: dose 1 mg/kg, route oral; settings: in vivo
# [23] = Half life in dog at 1 mg/kg, po; format: ADME, organism-based, Canis lupus familiaris; settings: in vivo
# [24] = Oral bioavailability in dog at 1 mg/kg; format: ADME, organism-based, Canis lupus familiaris; settings: in vivo
# Sequence of Lysophosphatidic acid receptor 1 (Q92633 whole entry): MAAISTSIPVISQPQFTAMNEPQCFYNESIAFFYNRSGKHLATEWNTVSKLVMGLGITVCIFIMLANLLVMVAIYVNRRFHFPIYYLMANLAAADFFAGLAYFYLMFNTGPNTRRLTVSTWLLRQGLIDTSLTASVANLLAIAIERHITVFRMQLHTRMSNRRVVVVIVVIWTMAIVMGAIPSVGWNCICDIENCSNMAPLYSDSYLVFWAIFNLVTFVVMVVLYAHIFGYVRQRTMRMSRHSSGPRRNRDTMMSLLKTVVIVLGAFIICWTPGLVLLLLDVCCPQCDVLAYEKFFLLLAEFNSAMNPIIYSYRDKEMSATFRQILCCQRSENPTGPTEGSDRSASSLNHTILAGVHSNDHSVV
# Sequence of Lysophosphatidic acid receptor 2 (Q9HBW0 whole entry): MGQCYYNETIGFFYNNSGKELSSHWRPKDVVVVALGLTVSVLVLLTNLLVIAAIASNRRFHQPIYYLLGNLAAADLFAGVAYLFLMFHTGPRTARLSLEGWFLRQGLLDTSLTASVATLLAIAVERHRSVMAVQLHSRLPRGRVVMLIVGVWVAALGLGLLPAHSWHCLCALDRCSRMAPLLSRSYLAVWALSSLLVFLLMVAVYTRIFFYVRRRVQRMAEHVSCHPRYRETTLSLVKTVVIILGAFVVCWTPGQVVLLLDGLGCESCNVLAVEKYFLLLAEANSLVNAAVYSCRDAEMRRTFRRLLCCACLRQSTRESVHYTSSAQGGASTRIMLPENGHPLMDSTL
# Sequence of Cytochrome P450 2C19 (P33261 whole entry): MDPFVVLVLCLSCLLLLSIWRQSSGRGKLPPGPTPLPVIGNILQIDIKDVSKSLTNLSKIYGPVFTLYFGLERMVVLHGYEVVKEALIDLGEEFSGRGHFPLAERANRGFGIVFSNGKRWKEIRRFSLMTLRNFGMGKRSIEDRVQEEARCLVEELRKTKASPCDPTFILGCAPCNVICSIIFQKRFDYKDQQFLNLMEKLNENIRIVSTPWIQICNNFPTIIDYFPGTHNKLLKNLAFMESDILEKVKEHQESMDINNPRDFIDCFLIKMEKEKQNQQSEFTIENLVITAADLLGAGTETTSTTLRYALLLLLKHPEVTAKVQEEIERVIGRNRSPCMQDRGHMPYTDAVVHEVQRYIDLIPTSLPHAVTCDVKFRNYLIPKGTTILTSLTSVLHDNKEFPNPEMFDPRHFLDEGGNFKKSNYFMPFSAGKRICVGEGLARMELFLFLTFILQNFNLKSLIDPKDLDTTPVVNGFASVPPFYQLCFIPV
# Sequence of Cytochrome P450 2C9 (P11712 whole entry): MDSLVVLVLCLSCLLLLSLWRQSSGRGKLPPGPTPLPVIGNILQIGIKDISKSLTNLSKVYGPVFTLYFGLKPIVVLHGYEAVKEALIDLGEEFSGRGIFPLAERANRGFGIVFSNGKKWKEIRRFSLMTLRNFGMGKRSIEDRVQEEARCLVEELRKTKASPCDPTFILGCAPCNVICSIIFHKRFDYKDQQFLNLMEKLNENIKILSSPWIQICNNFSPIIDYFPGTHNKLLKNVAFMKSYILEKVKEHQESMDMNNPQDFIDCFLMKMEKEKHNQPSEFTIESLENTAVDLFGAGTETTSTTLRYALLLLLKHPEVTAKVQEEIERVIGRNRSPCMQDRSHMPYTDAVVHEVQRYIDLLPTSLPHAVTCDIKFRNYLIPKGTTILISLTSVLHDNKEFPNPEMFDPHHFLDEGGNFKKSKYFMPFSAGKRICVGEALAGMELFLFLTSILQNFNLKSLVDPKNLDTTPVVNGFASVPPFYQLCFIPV
structure (smiles),measurement,setting,value
CC(C)[C@@H](NC(=O)c1cc(C(F)(F)F)ccc1F)C(=O)N1CCC2(CC1)C(=O)N(C)C(=O)N2c1ccc2[nH]ncc2c1,Ratio IC50,Autotaxin,20
same,fraction unbound,[1],0.113
same,Time,[2],12 h
same,IC50,Cytochrome P450 2C9,10.4 µM
same,IC50,Cytochrome P450 2C19,46 µM
same,IC50,[3],> 10 µM
same,IC50,[4],> 10 µM
same,IC50,[5],> 10 µM
same,IC50,[6],> 10 µM
same,half-life,[7],4.62 h
same,solubility thermodynamic,[8],452 µM
same,IC50,Rattus norvegicus,0.0065 µM
same,inhibition,Rattus norvegicus,Dose-dependent effect
same,minimal effective dose,Mus musculus [9],30 mg/kg
same,Activity,Mus musculus [10],Active
same,Activity,Mus musculus [11],Dose-dependent effect
same,clearance,[12],54 mL/min/kg
same,Vd,[13],1.38 L/kg
same,Cmax,[14],744 ng/mL
same,bioavailability,[15],81%
same,Vd,[16],1.98 L/kg
same,Cmax,[17],160 ng/mL
same,half-life,[18],1.8 h
same,bioavailability,[19],24%
same,clearance,[20],7.96 mL/min/kg
same,half-life,[21],4.1 h
same,Cmax,[22],374 ng/mL
same,half-life,[23],4.2 h
same,bioavailability,[24],100%
